Each compound was assayed against D(2) dopamine receptor (Rattus norvegicus, UniProt P61169) (assay: Displacement of [3H]spiperone from D2 receptor in rat striatum by liquid scintillation counting analysis).
Method in brief: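 Rat striatal membranes with [3H]-spiperone. Compounds were tested in triplicate at 7–8 concentrations (10⁻¹¹–10⁻⁴). Ki values were calculated.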

Sequence of D(2) dopamine receptor (P61169 whole entry): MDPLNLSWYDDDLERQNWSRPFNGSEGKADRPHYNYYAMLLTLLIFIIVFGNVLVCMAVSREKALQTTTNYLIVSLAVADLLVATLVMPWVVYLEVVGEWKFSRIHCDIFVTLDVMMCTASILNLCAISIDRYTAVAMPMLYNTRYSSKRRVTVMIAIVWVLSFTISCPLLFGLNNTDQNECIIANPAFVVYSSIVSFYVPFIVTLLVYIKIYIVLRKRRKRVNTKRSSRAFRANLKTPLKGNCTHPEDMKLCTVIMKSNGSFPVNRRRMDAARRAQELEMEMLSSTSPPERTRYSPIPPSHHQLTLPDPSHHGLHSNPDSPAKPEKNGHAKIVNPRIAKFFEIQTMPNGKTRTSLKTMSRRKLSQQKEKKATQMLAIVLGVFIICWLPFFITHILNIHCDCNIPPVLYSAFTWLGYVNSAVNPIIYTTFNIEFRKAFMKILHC

Row | Structure (SMILES) | Ki [nM]
1 | COc1ccccc1N1CCN(CCCCN2C(=O)NC3(CCc4ccccc43)C2=O)CC1 (stereo not given) | 104
2 | COc1ccccc1N1CCN(CCCCN2C(=O)NC3(CCCc4ccccc43)C2=O)CC1 (stereo not given) | 59

Each compound was assayed against D(1A) dopamine receptor (Homo sapiens) (UniProt P21728) (assay: Displacement of [3H]SCH23390 from human D1 receptor expressed in CHO cells at 1 uM by scintillation counting analysis).
Sequence of D(1A) dopamine receptor (Homo sapiens) (P21728 whole entry): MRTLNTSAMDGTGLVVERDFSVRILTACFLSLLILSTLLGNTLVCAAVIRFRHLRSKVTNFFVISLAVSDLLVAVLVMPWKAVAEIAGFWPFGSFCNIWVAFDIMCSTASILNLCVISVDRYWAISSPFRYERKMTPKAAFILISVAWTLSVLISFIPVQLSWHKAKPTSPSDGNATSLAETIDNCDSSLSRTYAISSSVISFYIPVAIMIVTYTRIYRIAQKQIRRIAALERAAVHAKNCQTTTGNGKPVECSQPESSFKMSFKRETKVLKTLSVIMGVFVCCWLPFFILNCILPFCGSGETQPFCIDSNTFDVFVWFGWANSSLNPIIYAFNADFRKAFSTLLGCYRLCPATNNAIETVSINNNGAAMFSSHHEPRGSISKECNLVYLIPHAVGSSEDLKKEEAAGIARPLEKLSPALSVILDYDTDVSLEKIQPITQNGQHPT
Assay type: cell-based
Method in brief: (§1)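 Extended binding screen run by a contract lab. Receptors were cloned human: 5-HT1A, 5-HT2A, 5-HT2C and H1 in HEK-293 cells; D1, α1, α2C and M3 in CHO cells; 5-HT6/7 and D2/3/4 in CHO cells. Radioligand displacement was done at a single 1.0E-06 concentration in duplicate. Results are mean % inhibition of control specific binding.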

Row | Structure (SMILES) | inhibition [%]
3 | COc1ccccc1N1CCN(CCCCN2C(=O)NC3(CCc4ccccc43)C2=O)CC1 (stereo not given) | 68
4 | COc1ccccc1N1CCN(CCCCN2C(=O)NC3(CCCc4ccccc43)C2=O)CC1 (stereo not given) | 87

What follows are compounds tested against 5-hydroxytryptamine receptor 7 (Homo sapiens) (UniProt P34969) (assay: Displacement of [3H]LSD from human 5HT7 receptor expressed in CHO cells at 1 uM by scintillation counting analysis).
Sequence of 5-hydroxytryptamine receptor 7 (Homo sapiens) (P34969 whole entry): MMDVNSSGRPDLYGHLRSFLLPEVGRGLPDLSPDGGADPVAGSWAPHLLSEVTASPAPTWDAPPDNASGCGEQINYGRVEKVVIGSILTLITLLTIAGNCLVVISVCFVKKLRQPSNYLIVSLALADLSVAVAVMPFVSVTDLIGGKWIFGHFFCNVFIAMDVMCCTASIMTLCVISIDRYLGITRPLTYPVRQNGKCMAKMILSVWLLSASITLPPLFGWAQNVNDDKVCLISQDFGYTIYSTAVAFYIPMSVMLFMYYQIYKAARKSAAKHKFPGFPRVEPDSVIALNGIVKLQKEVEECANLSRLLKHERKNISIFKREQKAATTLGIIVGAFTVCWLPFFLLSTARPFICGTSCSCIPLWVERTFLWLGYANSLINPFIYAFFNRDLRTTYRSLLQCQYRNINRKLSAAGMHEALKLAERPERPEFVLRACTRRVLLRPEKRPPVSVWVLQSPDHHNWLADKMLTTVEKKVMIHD
Assay type: cell-based
Method in brief: as §1

Row | Structure (SMILES) | inhibition [%]
5 | COc1ccccc1N1CCN(CCCCN2C(=O)NC3(CCc4ccccc43)C2=O)CC1 (stereo not given) | 98
6 | COc1ccccc1N1CCN(CCCCN2C(=O)NC3(CCCc4ccccc43)C2=O)CC1 (stereo not given) | 99

The compounds below were run against Muscarinic acetylcholine receptor M3 (Homo sapiens) (UniProt P20309) (assay: Displacement of [3H]-4-DAMP from human muscarinic M3 receptor expressed in CHO cells at 1 uM by scintillation counting analysis).
Sequence of Muscarinic acetylcholine receptor M3 (Homo sapiens) (P20309 whole entry, looked up): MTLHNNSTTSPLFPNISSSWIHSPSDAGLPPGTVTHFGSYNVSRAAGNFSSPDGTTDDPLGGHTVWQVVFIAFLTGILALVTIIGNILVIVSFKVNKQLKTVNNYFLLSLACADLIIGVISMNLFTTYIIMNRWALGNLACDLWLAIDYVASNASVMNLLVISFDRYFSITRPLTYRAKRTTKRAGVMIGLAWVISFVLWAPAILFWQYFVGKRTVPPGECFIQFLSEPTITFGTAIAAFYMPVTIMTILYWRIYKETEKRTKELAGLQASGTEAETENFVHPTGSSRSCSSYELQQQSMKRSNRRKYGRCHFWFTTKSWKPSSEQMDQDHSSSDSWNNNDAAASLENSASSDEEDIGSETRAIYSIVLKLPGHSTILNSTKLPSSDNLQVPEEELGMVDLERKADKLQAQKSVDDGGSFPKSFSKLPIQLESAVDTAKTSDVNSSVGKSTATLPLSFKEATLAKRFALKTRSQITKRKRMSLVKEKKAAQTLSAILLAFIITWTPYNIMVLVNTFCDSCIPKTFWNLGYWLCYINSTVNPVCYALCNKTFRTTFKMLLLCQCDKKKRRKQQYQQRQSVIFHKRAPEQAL
Assay type: cell-based
Method in brief: as §1

Row | Structure (SMILES) | inhibition [%]
7 | COc1ccccc1N1CCN(CCCCN2C(=O)NC3(CCc4ccccc43)C2=O)CC1 (stereo not given) | 5
8 | COc1ccccc1N1CCN(CCCCN2C(=O)NC3(CCCc4ccccc43)C2=O)CC1 (stereo not given) | -6

Each compound was assayed against T1, Alpha-2C adrenergic receptor (Homo sapiens) (UniProt P18825) (assay: Displacement of [3H]RX821002 from human alpha2C adrenergic receptor expressed in CHO cells at 1 uM by scintillation counting analysis).
T1 sequence (whole entry): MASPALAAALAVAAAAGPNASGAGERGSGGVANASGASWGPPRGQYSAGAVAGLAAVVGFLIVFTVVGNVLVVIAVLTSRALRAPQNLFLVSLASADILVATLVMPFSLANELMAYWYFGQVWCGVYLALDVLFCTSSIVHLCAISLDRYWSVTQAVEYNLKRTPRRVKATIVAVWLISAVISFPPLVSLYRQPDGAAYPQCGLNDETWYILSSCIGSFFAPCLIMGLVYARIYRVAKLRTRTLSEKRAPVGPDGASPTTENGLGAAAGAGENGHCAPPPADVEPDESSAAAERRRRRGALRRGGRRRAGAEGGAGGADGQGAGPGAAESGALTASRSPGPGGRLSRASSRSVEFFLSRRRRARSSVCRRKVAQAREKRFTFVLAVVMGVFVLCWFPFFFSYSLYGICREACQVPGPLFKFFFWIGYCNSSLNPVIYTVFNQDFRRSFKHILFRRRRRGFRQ
Assay type: cell-based
Method in brief: as §1

Row | Structure (SMILES) | inhibition [%]
9 | COc1ccccc1N1CCN(CCCCN2C(=O)NC3(CCc4ccccc43)C2=O)CC1 (stereo not given) | 101
10 | COc1ccccc1N1CCN(CCCCN2C(=O)NC3(CCCc4ccccc43)C2=O)CC1 (stereo not given) | 101

Each compound was assayed against 5-hydroxytryptamine receptor 6 (Homo sapiens) (UniProt P50406) (assay: Displacement of [3H]LSD from human 5HT6 receptor expressed in CHO cells at 1 uM by scintillation counting analysis).
Sequence of 5-hydroxytryptamine receptor 6 (Homo sapiens) (P50406 whole entry): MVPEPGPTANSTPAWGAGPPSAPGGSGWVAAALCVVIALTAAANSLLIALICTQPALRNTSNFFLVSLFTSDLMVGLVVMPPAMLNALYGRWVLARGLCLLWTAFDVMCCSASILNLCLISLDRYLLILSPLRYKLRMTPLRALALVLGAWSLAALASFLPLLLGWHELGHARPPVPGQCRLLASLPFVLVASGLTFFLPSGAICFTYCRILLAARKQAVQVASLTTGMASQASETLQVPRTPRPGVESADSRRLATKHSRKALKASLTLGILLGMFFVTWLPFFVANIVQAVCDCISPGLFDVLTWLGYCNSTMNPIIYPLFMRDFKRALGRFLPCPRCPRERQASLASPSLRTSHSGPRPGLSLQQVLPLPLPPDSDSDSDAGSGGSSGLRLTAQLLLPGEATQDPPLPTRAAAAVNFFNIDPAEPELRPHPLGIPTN
Assay type: cell-based
Method in brief: as §1

Row | Structure (SMILES) | inhibition [%]
11 | COc1ccccc1N1CCN(CCCCN2C(=O)NC3(CCc4ccccc43)C2=O)CC1 (stereo not given) | 3
12 | COc1ccccc1N1CCN(CCCCN2C(=O)NC3(CCCc4ccccc43)C2=O)CC1 (stereo not given) | 29

These compounds were tested against T2, 5-hydroxytryptamine receptor 2C (Homo sapiens) (UniProt P28335) (assay: Displacement of [3H]-mesulergine from human cloned 5HT2C receptor expressed in HEK293 cells at 1 uM by scintillation counting analysis).
T2 sequence (whole entry): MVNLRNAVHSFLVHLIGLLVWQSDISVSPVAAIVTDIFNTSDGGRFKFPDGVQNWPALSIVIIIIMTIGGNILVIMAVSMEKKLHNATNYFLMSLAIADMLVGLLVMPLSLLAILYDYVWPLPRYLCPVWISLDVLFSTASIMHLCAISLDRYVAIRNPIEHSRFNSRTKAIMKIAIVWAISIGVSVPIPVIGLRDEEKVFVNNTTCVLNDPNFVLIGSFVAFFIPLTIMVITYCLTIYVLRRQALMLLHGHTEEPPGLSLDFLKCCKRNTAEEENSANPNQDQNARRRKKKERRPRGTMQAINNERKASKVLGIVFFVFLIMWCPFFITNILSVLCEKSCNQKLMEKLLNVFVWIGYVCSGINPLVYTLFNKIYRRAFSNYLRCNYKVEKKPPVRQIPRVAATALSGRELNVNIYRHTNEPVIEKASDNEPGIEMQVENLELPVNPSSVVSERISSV
Assay type: cell-based
Method in brief: as §1

Row | Structure (SMILES) | inhibition [%]
13 | COc1ccccc1N1CCN(CCCCN2C(=O)NC3(CCc4ccccc43)C2=O)CC1 (stereo not given) | 21
14 | COc1ccccc1N1CCN(CCCCN2C(=O)NC3(CCCc4ccccc43)C2=O)CC1 (stereo not given) | 24

Each compound was assayed against D(2) dopamine receptor (Homo sapiens) (UniProt P14416) (assay: Displacement of [3H]methylspiperione from human D2 receptor expressed in CHO cells at 1 uM by scintillation counting analysis).
Sequence of D(2) dopamine receptor (Homo sapiens) (P14416 whole entry): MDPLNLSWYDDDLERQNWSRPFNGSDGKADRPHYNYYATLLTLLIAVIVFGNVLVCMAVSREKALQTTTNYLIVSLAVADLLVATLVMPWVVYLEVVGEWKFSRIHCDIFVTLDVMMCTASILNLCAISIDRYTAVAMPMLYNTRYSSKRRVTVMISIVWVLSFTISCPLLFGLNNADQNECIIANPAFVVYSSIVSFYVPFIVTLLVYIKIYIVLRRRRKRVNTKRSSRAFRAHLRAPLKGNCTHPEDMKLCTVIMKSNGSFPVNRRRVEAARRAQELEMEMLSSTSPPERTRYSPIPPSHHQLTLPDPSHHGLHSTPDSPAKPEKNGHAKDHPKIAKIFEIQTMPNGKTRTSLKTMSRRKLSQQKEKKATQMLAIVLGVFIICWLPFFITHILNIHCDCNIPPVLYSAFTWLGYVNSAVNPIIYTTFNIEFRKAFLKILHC
Assay type: cell-based
Method in brief: as §1

Row | Structure (SMILES) | inhibition [%]
15 | COc1ccccc1N1CCN(CCCCN2C(=O)NC3(CCc4ccccc43)C2=O)CC1 (stereo not given) | 96
16 | COc1ccccc1N1CCN(CCCCN2C(=O)NC3(CCCc4ccccc43)C2=O)CC1 (stereo not given) | 97

These compounds were tested against D(3) dopamine receptor (Homo sapiens) (UniProt P35462) (assay: Displacement of [3H]methylspiperione from human D3 receptor expressed in CHO cells at 1 uM by scintillation counting analysis).
Sequence of D(3) dopamine receptor (Homo sapiens) (P35462 whole entry): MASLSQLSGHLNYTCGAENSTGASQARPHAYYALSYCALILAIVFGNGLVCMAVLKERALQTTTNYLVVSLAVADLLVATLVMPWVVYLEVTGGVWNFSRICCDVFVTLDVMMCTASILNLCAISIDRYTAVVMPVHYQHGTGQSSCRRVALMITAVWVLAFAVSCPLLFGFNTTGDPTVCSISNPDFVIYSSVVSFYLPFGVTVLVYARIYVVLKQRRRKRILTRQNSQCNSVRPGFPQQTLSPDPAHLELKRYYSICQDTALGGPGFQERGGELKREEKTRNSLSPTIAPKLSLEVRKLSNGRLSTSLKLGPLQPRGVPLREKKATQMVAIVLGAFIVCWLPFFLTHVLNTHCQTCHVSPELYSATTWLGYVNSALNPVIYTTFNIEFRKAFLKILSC
Assay type: cell-based
Method in brief: as §1

Row | Structure (SMILES) | inhibition [%]
17 | COc1ccccc1N1CCN(CCCCN2C(=O)NC3(CCc4ccccc43)C2=O)CC1 (stereo not given) | 96
18 | COc1ccccc1N1CCN(CCCCN2C(=O)NC3(CCCc4ccccc43)C2=O)CC1 (stereo not given) | 94

These compounds were tested against T3, D(4) dopamine receptor (Homo sapiens) (UniProt P21917) (assay: Displacement of [3H]methylspiperione from human D4 receptor expressed in CHO cells at 1 uM by scintillation counting analysis).
T3 sequence (whole entry): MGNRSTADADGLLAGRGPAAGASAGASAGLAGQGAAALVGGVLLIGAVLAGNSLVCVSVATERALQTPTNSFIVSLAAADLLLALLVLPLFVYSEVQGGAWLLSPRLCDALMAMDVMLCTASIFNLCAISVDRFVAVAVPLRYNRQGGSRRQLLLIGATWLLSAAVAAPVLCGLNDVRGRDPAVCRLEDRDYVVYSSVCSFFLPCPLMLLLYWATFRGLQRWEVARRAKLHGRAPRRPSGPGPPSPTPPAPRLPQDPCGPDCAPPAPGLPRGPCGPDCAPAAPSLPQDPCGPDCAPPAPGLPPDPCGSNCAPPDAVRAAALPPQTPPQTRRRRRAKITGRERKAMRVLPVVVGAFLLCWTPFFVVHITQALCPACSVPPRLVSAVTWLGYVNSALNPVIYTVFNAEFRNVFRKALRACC
Assay type: cell-based
Method in brief: as §1

Row | Structure (SMILES) | inhibition [%]
19 | COc1ccccc1N1CCN(CCCCN2C(=O)NC3(CCc4ccccc43)C2=O)CC1 (stereo not given) | 95
20 | COc1ccccc1N1CCN(CCCCN2C(=O)NC3(CCCc4ccccc43)C2=O)CC1 (stereo not given) | 98

Each compound was assayed against 5-hydroxytryptamine receptor 2A (Homo sapiens) (UniProt P28223) (assay: Displacement of [3H]ketanserin from human cloned 5HT2A receptor expressed in HEK293 cells at 1uM by scintillation counting analysis).
Sequence of 5-hydroxytryptamine receptor 2A (Homo sapiens) (P28223 whole entry): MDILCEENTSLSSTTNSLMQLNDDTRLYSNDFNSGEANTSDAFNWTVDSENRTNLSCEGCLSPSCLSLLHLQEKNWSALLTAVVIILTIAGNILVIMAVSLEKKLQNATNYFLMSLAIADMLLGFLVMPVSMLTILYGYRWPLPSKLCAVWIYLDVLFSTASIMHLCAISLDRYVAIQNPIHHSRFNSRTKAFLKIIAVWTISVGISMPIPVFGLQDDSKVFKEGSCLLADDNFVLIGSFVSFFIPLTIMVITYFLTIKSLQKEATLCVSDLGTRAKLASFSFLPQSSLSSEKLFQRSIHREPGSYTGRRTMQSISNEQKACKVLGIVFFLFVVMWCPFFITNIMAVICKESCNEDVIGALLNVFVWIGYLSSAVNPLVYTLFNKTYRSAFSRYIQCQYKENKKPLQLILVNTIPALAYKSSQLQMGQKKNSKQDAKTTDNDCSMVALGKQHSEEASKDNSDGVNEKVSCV
Assay type: cell-based
Method in brief: as §1

Row | Structure (SMILES) | inhibition [%]
21 | COc1ccccc1N1CCN(CCCCN2C(=O)NC3(CCc4ccccc43)C2=O)CC1 (stereo not given) | 100
22 | COc1ccccc1N1CCN(CCCCN2C(=O)NC3(CCCc4ccccc43)C2=O)CC1 (stereo not given) | 69

The compounds below were run against Histamine H1 receptor (Homo sapiens) (UniProt P35367) (assay: Displacement of [3H]-pyrilamine from human cloned H1 receptor expressed in HEK293 cells at 1 uM by scintillation counting analysis).
Assay type: cell-based
Method in brief: as §1

Row | Structure (SMILES) | inhibition [%]
23 | COc1ccccc1N1CCN(CCCCN2C(=O)NC3(CCc4ccccc43)C2=O)CC1 (stereo not given) | 94
24 | COc1ccccc1N1CCN(CCCCN2C(=O)NC3(CCCc4ccccc43)C2=O)CC1 (stereo not given) | 99

The compounds below were run against 5-hydroxytryptamine receptor 7 (Rattus norvegicus, UniProt P32305) (assay: Displacement of [3H]-5-CT from 5-HT7 receptor in rat hypothalamic membrane by liquid scintillation analysis).
Sequence of 5-hydroxytryptamine receptor 7 (P32305 whole entry): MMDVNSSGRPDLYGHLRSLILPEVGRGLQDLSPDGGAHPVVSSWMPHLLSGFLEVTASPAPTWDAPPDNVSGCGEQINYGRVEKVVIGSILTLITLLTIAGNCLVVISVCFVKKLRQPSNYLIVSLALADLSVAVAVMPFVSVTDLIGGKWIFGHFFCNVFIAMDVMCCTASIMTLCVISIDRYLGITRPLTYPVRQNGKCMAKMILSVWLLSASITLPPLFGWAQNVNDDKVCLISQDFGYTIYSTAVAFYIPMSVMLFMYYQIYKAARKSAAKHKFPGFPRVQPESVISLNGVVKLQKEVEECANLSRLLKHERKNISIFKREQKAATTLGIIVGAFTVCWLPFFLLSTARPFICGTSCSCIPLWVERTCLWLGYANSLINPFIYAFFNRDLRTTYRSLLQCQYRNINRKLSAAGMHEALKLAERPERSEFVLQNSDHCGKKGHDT
Assay type: cell membranes
Method in brief: (§2)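 Native rat membranes were used: hippocampus with [3H]-8-OH-DPAT (170 Ci/mmol) and 5-HT for non-specific binding; cortex with [3H]-ketanserin (88.0 Ci/mmol) and methysergide; hypothalamus with [3H]-5-CT (34.5 Ci/mmol) and 5-HT. Compounds were tested in triplicate at 7–8 concentrations (10⁻¹¹–10⁻⁴ M). Read-out was liquid scintillation counting. Ki came from nonlinear regression with Cheng-Prusoff, as the mean of at least two experiments.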

Row | Structure (SMILES) | Ki [nM]
25 | COc1ccccc1N1CCN(CCCCN2C(=O)NC3(CCc4ccccc43)C2=O)CC1 (stereo not given) | 71
26 | COc1ccccc1N1CCN(CCCCN2C(=O)NC3(CCCc4ccccc43)C2=O)CC1 (stereo not given) | 47

The compounds below were run against Adrenergic receptor alpha-1 (Homo sapiens) (UniProt P35348+P25100+P35368) (assay: Displacement of [3H]prazosin from human alpha1-adrenergic receptor expressed in CHO cells at 1 uM by scintillation counting analysis).
Assay type: cell-based
Method in brief: as §1

Row | Structure (SMILES) | inhibition [%]
27 | COc1ccccc1N1CCN(CCCCN2C(=O)NC3(CCc4ccccc43)C2=O)CC1 (stereo not given) | 98
28 | COc1ccccc1N1CCN(CCCCN2C(=O)NC3(CCCc4ccccc43)C2=O)CC1 (stereo not given) | 99

These compounds were tested against 5-hydroxytryptamine receptor 2A (Rattus norvegicus, UniProt P14842) (assay: Displacement of [3H]ketanserin from 5-HT2A receptor in rat cortical membrane by liquid scintillation analysis).
Sequence of 5-hydroxytryptamine receptor 2A (P14842 whole entry): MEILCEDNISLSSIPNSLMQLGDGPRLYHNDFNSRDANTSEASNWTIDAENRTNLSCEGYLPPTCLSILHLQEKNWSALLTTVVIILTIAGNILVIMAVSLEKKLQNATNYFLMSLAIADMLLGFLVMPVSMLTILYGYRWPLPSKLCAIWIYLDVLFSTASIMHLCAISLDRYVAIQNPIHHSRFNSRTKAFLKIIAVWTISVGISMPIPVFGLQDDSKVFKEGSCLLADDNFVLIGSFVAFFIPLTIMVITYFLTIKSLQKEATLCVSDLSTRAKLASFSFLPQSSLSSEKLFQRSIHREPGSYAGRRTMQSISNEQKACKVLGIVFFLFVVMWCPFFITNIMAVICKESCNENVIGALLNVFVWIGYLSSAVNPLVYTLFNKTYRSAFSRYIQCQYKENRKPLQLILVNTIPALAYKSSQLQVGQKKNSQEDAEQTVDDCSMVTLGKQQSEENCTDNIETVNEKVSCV
Assay type: cell membranes
Method in brief: as §2

Row | Structure (SMILES) | Ki [nM]
29 | COc1ccccc1N1CCN(CCCCN2C(=O)NC3(CCc4ccccc43)C2=O)CC1 (stereo not given) | 98
30 | COc1ccccc1N1CCN(CCCCN2C(=O)NC3(CCCc4ccccc43)C2=O)CC1 (stereo not given) | 59

Reference: ChEMBL document CHEMBL3588770, “Novel spirohydantoin derivative as a potent multireceptor-active antipsychotic and antidepressant agent” (Bioorg Med Chem, 2015)
